The values that follow come from paper PMC3428230 (ChemMedChem, 2011).

For one data set, the target named is human GSK-3β (Homo sapiens, UniProt P49841). The data set can be described thus: In vitro GSK-3β inhibition: phosphorylation of primed substrate. Type of data set: biochemical.
The next data set addresses CYP2D6 (Homo sapiens, UniProt P10635). Nature of the data set: Cytochrome P450 inhibition. The format is in vitro ADME. The note with it: up to 10 μM of 3a.
Data set [1] in a line: Mouse liver microsomal stability. Type of data set: in vitro ADME. The note with it: 60 min, 1 and 10 μM. For orientation: Liver microsomes are a subcellular fraction often used to study metabolism.
In the next data set the target is CYP2C9 (Homo sapiens, UniProt P11712). Nature of the data set: Cytochrome P450 inhibition. The note with it: up to 10 μM of 3a. Type of data set: in vitro ADME.
The subject of data set [2] is C57BL/6J male mice. The data set can be described thus: Amphetamine–chlordiazepoxide locomotor hyperactivity procedure. Type of data set: in vivo.
The subject of another data set is ClockΔ19 mutant mice. The data set can be described thus: Locomotor activity in CLOCK mutant mice. The format is in vivo. The following applies: 12.5 mgkg^−1 i.p. once a day for five days, 2 h recording.
Data set [3] can be described thus: Human liver microsomal stability. The format is in vitro ADME. The note with it: 60 min, 1 and 10 μM.
A further data set deals with T1, CYP1A2 (Homo sapiens, UniProt P05177).
T1 sequence (P05177 1-516): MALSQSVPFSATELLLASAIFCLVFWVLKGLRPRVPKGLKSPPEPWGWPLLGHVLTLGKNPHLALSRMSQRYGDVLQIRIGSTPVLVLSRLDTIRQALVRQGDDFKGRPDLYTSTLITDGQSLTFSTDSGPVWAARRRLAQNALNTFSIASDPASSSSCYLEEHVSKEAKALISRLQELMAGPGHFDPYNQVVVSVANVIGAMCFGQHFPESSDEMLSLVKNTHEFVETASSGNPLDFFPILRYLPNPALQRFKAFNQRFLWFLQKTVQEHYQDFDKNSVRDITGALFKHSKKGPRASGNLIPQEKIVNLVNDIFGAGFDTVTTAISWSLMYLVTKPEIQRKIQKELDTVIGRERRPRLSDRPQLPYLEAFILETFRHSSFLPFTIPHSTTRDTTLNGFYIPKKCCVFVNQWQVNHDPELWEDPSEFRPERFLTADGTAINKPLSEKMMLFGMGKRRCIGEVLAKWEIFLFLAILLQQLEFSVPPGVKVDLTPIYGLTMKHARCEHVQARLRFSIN
The data set can be described thus: Cytochrome P450 inhibition. The following applies: up to 10 μM of 3a. Type of data set: in vitro ADME.

Another data set addresses CYP2C19 (Homo sapiens, UniProt P33261). Nature of the data set: Cytochrome P450 inhibition. The format is in vitro ADME. The following applies: up to 10 μM of 3a.
Data set [4] can be described thus: Aqueous solubility, HPLC-based method. The format is physicochemical.
The test system of another data set is 15 kinases. Nature of the data set: Selectivity studies against 15 kinases. The format is biochemical. The following applies: 15 kinases (Supporting Information).
For a further data set, the target named is T2, CYP2B6 (Homo sapiens, UniProt P20813).
T2 sequence (P20813 1-491): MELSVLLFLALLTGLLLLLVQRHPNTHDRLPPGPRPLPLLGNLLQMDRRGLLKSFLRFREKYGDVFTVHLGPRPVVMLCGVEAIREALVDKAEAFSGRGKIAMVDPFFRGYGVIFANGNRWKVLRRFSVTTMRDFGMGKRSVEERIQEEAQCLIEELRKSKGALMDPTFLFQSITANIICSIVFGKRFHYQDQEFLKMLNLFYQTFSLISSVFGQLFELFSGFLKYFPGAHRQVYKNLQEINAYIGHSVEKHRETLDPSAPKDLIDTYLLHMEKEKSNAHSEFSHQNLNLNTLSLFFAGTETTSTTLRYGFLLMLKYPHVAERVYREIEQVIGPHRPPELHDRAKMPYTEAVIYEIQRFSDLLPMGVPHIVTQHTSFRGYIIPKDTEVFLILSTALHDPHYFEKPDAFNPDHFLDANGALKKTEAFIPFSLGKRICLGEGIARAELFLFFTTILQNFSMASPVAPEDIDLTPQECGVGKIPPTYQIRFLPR
The data set can be described thus: Cytochrome P450 inhibition. The format is in vitro ADME. The note with it: up to 10 μM of 3a.

The subject of data set [5] is C57BL/6J male mice. Nature of the data set: Prepulse inhibition of the acoustic startle response. Type of data set: in vivo. The note with it: 30 min pretreatment. The gist of the method:
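Male C57BL/6J mice given test compound (10 or 25 mgkg−1) or vehicle i.p. in 10% DMSO, 30 min before testing. 5 min habituation to 70 dB background noise, then six startle-alone trials. Ten blocks of randomized null, 120 dB startle, prepulse (4/8/12 dB above background)+startle, and prepulse-alone trials. PPI = [1−(prepulse+startle)/startle amplitude]×100%. n=8–14 per group; repeated-measures ANOVA.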

The target of the next data set is CYP3A4 (Homo sapiens, UniProt P08684). The data set can be described thus: Cytochrome P450 inhibition. The format is in vitro ADME. The following applies: up to 10 μM of 3a.
The mark [6] stands for this setting: primed substrate 20 μm, 10 μm ATP, tested at Reaction Biology Inc.

Like-named read-outs stand apart in the source and are kept apart here.

human GSK-3β, sequence (P49841 whole entry): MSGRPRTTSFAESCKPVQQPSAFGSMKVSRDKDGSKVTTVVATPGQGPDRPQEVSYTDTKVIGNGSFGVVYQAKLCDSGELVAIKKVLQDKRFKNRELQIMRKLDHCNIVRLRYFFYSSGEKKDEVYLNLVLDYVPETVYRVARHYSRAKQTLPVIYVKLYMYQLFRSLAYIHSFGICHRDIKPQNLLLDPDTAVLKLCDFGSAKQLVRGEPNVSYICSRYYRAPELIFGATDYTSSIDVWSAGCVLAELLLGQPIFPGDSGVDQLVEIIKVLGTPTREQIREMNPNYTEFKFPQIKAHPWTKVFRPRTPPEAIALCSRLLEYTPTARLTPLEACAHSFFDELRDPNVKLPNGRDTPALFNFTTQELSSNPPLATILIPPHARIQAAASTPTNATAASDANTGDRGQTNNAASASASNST
CYP2C19, sequence (P33261 whole entry): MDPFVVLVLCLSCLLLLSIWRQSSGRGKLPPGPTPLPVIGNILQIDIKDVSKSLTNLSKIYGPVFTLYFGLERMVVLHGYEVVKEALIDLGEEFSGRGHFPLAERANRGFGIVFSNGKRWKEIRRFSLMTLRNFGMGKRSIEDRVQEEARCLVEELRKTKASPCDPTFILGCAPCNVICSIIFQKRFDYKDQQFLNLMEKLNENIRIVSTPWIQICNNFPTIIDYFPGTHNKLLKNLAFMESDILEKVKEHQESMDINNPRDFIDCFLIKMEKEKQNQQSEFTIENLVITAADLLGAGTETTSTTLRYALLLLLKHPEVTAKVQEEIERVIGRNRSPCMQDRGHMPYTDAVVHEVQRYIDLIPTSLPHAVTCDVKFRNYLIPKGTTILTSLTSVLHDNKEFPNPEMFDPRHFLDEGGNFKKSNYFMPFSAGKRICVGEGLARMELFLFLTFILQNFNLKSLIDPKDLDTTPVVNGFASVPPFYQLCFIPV
CYP3A4, sequence (P08684 whole entry): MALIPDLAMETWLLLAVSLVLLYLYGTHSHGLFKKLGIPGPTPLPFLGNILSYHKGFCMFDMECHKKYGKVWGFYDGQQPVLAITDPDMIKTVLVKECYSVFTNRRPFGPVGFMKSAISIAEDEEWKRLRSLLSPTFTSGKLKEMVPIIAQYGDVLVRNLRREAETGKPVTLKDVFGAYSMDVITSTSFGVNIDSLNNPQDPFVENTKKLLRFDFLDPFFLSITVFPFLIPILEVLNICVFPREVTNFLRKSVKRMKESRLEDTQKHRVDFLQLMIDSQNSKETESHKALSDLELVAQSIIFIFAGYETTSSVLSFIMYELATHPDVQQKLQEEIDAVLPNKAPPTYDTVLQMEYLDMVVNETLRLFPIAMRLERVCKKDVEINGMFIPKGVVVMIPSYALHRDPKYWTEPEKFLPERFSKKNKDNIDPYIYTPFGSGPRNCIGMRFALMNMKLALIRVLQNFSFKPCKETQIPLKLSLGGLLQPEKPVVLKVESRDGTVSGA
CYP2C9, sequence (P11712 whole entry): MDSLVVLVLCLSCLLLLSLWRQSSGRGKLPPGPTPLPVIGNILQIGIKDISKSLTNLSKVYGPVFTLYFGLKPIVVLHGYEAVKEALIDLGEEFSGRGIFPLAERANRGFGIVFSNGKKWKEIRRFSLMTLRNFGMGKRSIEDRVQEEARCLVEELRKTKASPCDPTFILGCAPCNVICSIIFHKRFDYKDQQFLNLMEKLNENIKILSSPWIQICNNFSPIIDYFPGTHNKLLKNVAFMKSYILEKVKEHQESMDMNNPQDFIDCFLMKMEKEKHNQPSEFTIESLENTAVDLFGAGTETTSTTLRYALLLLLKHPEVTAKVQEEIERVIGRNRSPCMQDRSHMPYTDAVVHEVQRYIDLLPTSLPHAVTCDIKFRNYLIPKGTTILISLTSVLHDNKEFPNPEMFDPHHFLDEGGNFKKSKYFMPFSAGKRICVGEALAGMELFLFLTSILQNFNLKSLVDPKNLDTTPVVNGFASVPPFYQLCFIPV
CYP2D6, sequence (P10635 whole entry): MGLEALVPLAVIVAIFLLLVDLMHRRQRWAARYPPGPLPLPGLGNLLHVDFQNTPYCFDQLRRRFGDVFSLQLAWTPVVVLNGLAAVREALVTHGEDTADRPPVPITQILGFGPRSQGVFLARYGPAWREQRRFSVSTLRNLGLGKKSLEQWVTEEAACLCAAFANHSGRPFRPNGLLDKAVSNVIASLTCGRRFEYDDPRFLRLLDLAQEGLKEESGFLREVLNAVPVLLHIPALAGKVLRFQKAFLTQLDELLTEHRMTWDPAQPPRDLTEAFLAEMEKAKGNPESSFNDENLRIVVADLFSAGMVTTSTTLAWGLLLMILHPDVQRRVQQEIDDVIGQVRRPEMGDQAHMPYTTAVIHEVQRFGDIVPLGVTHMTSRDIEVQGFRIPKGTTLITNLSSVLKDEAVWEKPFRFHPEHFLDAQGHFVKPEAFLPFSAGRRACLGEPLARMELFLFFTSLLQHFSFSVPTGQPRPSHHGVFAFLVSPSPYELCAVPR

As a reminder, the IC50 is the midpoint of a concentration-inhibition curve. A higher IC50 goes with a need for much substance. On to `O=C1NC(=O)C(c2cn(C3CCNCC3)c3ccc(Br)cc23)=C1c1coc2ccccc12` [3 f, 3-Benzofuran-3-yl-4-(5-bromo-1-piperidin-4-yl-1H-indol-3-yl)-pyr-role-2,5-dione], for which the IC50 against human GSK-3β (setting [6]) came out at 684 ± 17 nM.

In turn, `O=C1NC(=O)C(c2cn(C3CCNCC3)c3ccccc23)=C1c1coc2ccccc12` [Compound 3a, 3-Benzofuran-3-yl-4-(1-piperidin-4-yl-1H-indol-3-yl)-pyrrole-2,5-dione] displayed a CYP2D6 inhibition at CYP2D6 of at most 30%. Moreover, the “compound remained after incubation with liver microsomes” value in data set [1] and in data set [3] was “more than 83%” each time. Besides, the CYP2C9 inhibition at CYP2C9 was at most 30%. Besides, the “activity in the Amph/CDP assay” value in the data set on C57BL/6J male mice [2] (3 mgkg^−1 i.p., 5 min pretreatment) is “not active”. Also, the baseline locomotor activity result with C57BL/6J male mice [2] (doses higher than 10 mgkg^−1) is on record as “reductions in baseline locomotor activity”. For the same compound, in the data set with ClockΔ19 mutant mice, the “locomotor hyperactivity in response to novelty (beam breaks)” value is “attenuation of the locomotor hyperactivity”. Besides, the CYP1A2 inhibition on CYP1A2 was at most 30%. This compound yielded an IC50 against human GSK-3β of 67 ± 6 nM. On CYP2C19, this compound yielded a CYP2C19 inhibition of at most 30%. The same compound had an aqueous solubility in data set [4] of 196 mgL^−1. In addition, the kinase selectivity result in the data set with 15 kinases was “reasonably selective amongst other kinases with the exception of PKA and PKC-b2”. The compound further gave a CYP2B6 inhibition on CYP2B6 of at most 30%. The “prepulse inhibition (PPI)” value is “not active” with C57BL/6J male mice [5] (10 mgkg^−1 i.p.) and “enhanced PPI” with C57BL/6J male mice [5] (25 mgkg^−1 i.p.). In addition, the CYP3A4 inhibition on CYP3A4 was at most 30%. `COc1ccc2c(C3=C(c4cn(C5CCNCC5)c5ccccc45)C(=O)NC3=O)coc2c1` [Compound 3b, 3-(6-Methoxy-benzofuran-3-yl)-4-(1-piperidin-4-yl-1H-indol-3-yl)-pyrrole-2,5-dione] had an IC50 on human GSK-3β of 629 ± 32 nM. `COc1cccc2c(C3=C(c4cn(C5CCNCC5)c5ccccc45)C(=O)NC3=O)coc12` [Compound 3c, 3-(7-Methoxy-benzofuran-3-yl)-4-(1-piperidin-4-yl-1H-indol-3-yl)-pyrrole-2,5-dione]: on human GSK-3β, the IC50 stood at 134 ± 5 nM. At human GSK-3β (setting [6]), `O=C1NC(=O)C(c2cn(C3CCNCC3)c3ccc(F)cc23)=C1c1coc2ccccc12` [Compound 3d, 3-Benzofuran-3-yl-4-(5-fluoro-1-piperidin-4-yl-1H-indol-3-yl)-pyr-role-2,5-dione] came in with an IC50 of 30 ± 4 nM.

`O=C1NC(=O)C(c2cn(C3CCNCC3)c3ccc(Cl)cc23)=C1c1coc2ccccc12` [Compound 3e, 3-Benzofuran-3-yl-4-(5-chloro-1-piperidin-4-yl-1H-indol-3-yl)-pyr-role-2,5-dione] registered an IC50 on human GSK-3β (setting [6]) of 272 ± 27 nM.

In the case of `COc1cccc2c(C3=C(c4cn(C5CCNCC5)c5ccc(F)cc45)C(=O)NC3=O)coc12` [Compound 3g, 3-(5-Fluoro-1-piperidin-4-yl-1H-indol-3-yl)-4-(7-methoxy-benzo-furan-3-yl)-pyrrole-2,5-dione], the IC50 against human GSK-3β amounted to 28 ± 4 nM.

As to `CN1CCC(n2cc(C3=C(c4coc5ccccc45)C(=O)NC3=O)c3ccccc32)CC1` [Compound 3h, 3-Benzofuran-3-yl-4-[1-(1-methyl-piperidin-4-yl)-1H-indol-3-yl]-pyrrole-2,5-dione], on human GSK-3β, the IC50 is 155 ± 2 nM. `O=C1NC(=O)C(c2cn(C3CCN(Cc4ccccn4)CC3)c3ccccc23)=C1c1coc2ccccc12` [Compound 3i, 3-Benzofuran-3-yl-4-[1-(1-pyridin-2-ylmethyl-piperidin-4-yl)-1H-indol-3-yl]-pyrrole-2,5-dione] yielded a half-inhibitory concentration (IC50) on human GSK-3β of 110 ± 4 nM.

`O=C1NC(=O)C(c2cn(C3CCN(Cc4ccncc4)CC3)c3ccccc23)=C1c1coc2ccccc12` [Compound 3j, 3-Benzofuran-3-yl-4-[1-(1-pyridin-4-ylmethyl-piperidin-4-yl)-1H-indol-3-yl]-pyrrole-2,5-dione] yielded an IC50 at human GSK-3β of 65 ± 4 nM.

`O=C1NC(=O)C(c2cn(C3CCN(C(=O)N4CCOCC4)CC3)c3ccccc23)=C1c1coc2ccccc12` [Compound 3k, 3-Benzofuran-3-yl-4-{1-[1-(morpholine-4-carbonyl)-piperidin-4-yl]-1H-indol-3-yl}-pyrrole-2,5-dione] came in with a half-maximal inhibitory concentration (IC50) at human GSK-3β of 10 ± 2 nM.

For the compound `O=C1NC(=O)C(c2cn(C3CCN(C(=O)c4ccccn4)CC3)c3ccccc23)=C1c1coc2ccccc12` [Compound 3l, 3-Benzofuran-3-yl-4-{1-[1-(pyridine-2-carbonyl)-piperidin-4-yl]-1H-indol-3-yl}-pyrrole-2,5-dione], the concentration for half-maximal inhibition (IC50) against human GSK-3β was found to be 6 ± 1 nM.

Compound `O=C1NC(=O)C(c2cn(C3CCN(C(=O)c4cccnc4)CC3)c3ccccc23)=C1c1coc2ccccc12` [Compound 3m, 3-Benzofuran-3-yl-4-{1-[1-(pyridine-3-carbonyl)-piperidin-4-yl]-1H-indol-3-yl}-pyrrole-2,5-dione] came in with an IC50 on human GSK-3β of 8 ± 2 nM.

Consider `O=C1NC(=O)C(c2cn(C3CCN(C(=O)c4ccncc4)CC3)c3ccccc23)=C1c1coc2ccccc12` [Compound 3n, 3-Benzofuran-3-yl-4-{1-[1-(pyridine-4-carbonyl)-piperidin-4-yl]-1H-indol-3-yl}-pyrrole-2,5-dione], for which the half-maximal inhibitory concentration (IC50) at human GSK-3β amounted to 4 ± 1 nM.

For the compound `O=C1NC(=O)C(c2cn(C3CCN(C(=O)c4cnccn4)CC3)c3ccccc23)=C1c1coc2ccccc12` [Compound 3o, 3-Benzofuran-3-yl-4-{1-[1-(pyrazine-2-carbonyl)-piperidin-4-yl]-1H-indol-3-yl}-pyrrole-2,5-dione], at human GSK-3β, half-maximal inhibition (IC50) was put at 4 ± 1 nM. Same read-out and setting: in the case of `NCC(=O)N1CCC(n2cc(C3=C(c4coc5ccccc45)C(=O)NC3=O)c3ccccc32)CC1` [Compound 3p, 3-{1-[1-(2-Amino-acetyl)-piperidin-4-yl]-1H-indol-3-yl}-4-benzofuran-3-yl-pyrrole-2,5-dione] it was 55 ± 2 nM; in that of `Cc1nonc1C(=O)N1CCC(n2cc(C3=C(c4coc5ccccc45)C(=O)NC3=O)c3ccccc32)CC1` [Compound 3q, 3-Benzofuran-3-yl-4-{1-[1-(4-methyl-furazan-3-carbonyl)-piperidin-4-yl]-1H-indol-3-yl}-pyrrole-2,5-dione], 25 ± 2 nM.
